ChEMBL document CHEMBL5724801, “EUbOPEN Chemogenomics Library - Multiplex” (2024)
Values joined by “and” are separate entries in the source; they are usually repeats but may differ in a detail not shown here. Equal values may be shown once.

System: U2OS
Test: Multiplex assay against U2OS
Type: toxicity, cell-based
Conditions: human
Outline: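 On a CQ1 microscope at 37°C and 5% CO2, live cells were imaged after compound addition. They had been stained at seeding with Hoechst33342, BioTracker Green Microtubule Cytoskeleton Dye, MitoTracker Red and Annexin V Alexa Fluor 680. CellPathfinder machine-learning gating assigned cells to Hoechst high-intensity objects or normal cells, normal cells to healthy, pyknosed or fragmented nuclei, and pyknosed cells to mitotic or apoptotic. Tubulin, mitochondrial-mass and membrane-permeability phenotypes are per cents of healthy-nucleus cells.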

[1] = 12 h, 1 µM, compound concentration 1 uM
[2] = 12 h, 10 µM, compound concentration 10 uM
[3] = 24 h, 1 µM, compound concentration 1 uM
[4] = 24 h, 10 µM, compound concentration 10 uM
[5] = 48 h, 1 µM, compound concentration 1 uM
[6] = 48 h, 10 µM, compound concentration 10 uM

SMILES: Cc1c(-c2cc(-c3ccccc3Cl)no2)cnn1C1CCNCC1.Cl
- Population Apoptotic (%) [1]: 35.85% and 50%
- Population Fragmented Nuclei (%) [1]: 2.99% and 1.04%
- Population Healthy Nuclei (%) [1]: 85.68% and 82.29%
- Population Hoechst High Intensity Objects (%) [1]: 0%
- Population Membrane Permeable-Phenotype (%) [1]: 0.5% and 3.8%
- Population Mitochondria Different-Phenotype (%) [1]: 0% and 8.86%
- Population Mitotic Cells (%) [1]: 64.15% and 50%
- Population Normal (%) [1]: 100%
- Population Pyknosed Nuclei (%) [1]: 11.32% and 16.67%
- Population Tubulin-Different-Phenotype (%) [1]: 1.5% and 1.9%
- Total Cell Count [1]: 468 and 192
- Population Apoptotic (%) [2]: 35.61% and 27.88%
- Population Fragmented Nuclei (%) [2]: 0.94% and 2.96%
- Population Healthy Nuclei (%) [2]: 57.68% and 20%
- Population Hoechst High Intensity Objects (%) [2]: 0%
- Population Membrane Permeable-Phenotype (%) [2]: 28.26% and 22.22%
- Population Mitotic Cells (%) [2]: 64.39% and 72.12%
- Population Normal (%) [2]: 100%
- Population Pyknosed Nuclei (%) [2]: 41.38% and 77.04%
- Population Tubulin-Different-Phenotype (%) [2]: 85.87% and 88.89%
- Total Cell Count [2]: 319 and 135
- Population Apoptotic (%) [3]: 37.5% and 39.02%
- Population Fragmented Nuclei (%) [3]: 2.05% and 3.23%
- Population Healthy Nuclei (%) [3]: 87.85% and 80.24%
- Population Hoechst High Intensity Objects (%) [3]: 0%
- Population Membrane Permeable-Phenotype (%) [3]: 0.18% and 2.01%
- Population Mitochondria Different-Phenotype (%) [3]: 0.18% and 7.54%
- Population Mitotic Cells (%) [3]: 62.5% and 60.98%
- Population Normal (%) [3]: 100%
- Population Pyknosed Nuclei (%) [3]: 10.09% and 16.53%
- Population Tubulin-Different-Phenotype (%) [3]: 1.08% and 1.51%
- Total Cell Count [3]: 634 and 248
- Population Apoptotic (%) [4]: 38.83% and 47.71%
- Population Fragmented Nuclei (%) [4]: 2.56% and 6.16%
- Population Healthy Nuclei (%) [4]: 49.23% and 19.18%
- Population Hoechst High Intensity Objects (%) [4]: 0% and 0.68%
- Population Membrane Permeable-Phenotype (%) [4]: 21.88% and 17.86%
- Population Mitotic Cells (%) [4]: 61.17% and 52.29%
- Population Normal (%) [4]: 100% and 99.32%
- Population Pyknosed Nuclei (%) [4]: 48.21% and 74.66%
- Population Tubulin-Different-Phenotype (%) [4]: 79.17% and 60.71%
- Total Cell Count [4]: 390 and 147
- Population Apoptotic (%) [5]: 42.02% and 57.78%
- Population Fragmented Nuclei (%) [5]: 2.39% and 2.74%
- Population Healthy Nuclei (%) [5]: 86.66% and 84.93%
- Population Hoechst High Intensity Objects (%) [5]: 0%
- Population Membrane Permeable-Phenotype (%) [5]: 1.59% and 2.58%
- Population Mitochondria Different-Phenotype (%) [5]: 0.11% and 7.74%
- Population Mitotic Cells (%) [5]: 57.98% and 42.22%
- Population Normal (%) [5]: 100%
- Population Pyknosed Nuclei (%) [5]: 10.95% and 12.33%
- Population Tubulin-Different-Phenotype (%) [5]: 2.23% and 3.55%
- Total Cell Count [5]: 1087 and 365
- Population Apoptotic (%) [6]: 59.43% and 95.93%
- Population Fragmented Nuclei (%) [6]: 1.36% and 2.17%
- Population Hoechst High Intensity Objects (%) [6]: 0.68% and 0%
- Population Normal (%) [6]: 99.32% and 100%
- Population Pyknosed Nuclei (%) [6]: 55.33% and 89.13%
- Population Tubulin-Different-Phenotype (%) [6]: 49.21% and 50%

SMILES: COc1cc2nc(N3CCN(C(=O)c4ccco4)CC3)nc(N)c2cc1OC.Cl [PRAZOSIN HYDROCHLORIDE]
- Population Apoptotic (%) [1]: 88% and 94%
- Population Fragmented Nuclei (%) [1]: 21% and 18%
- Population Healthy Nuclei (%) [1]: 70% and 69%
- Population Hoechst High Intensity Objects (%) [1]: 2% and 1%
- Population Membrane Permeable-Phenotype (%) [1]: 4% and 5%
- Population Mitochondria Different-Phenotype (%) [1]: 2% and 7%
- Population Mitotic Cells (%) [1]: 11% and 5%
- Population Normal (%) [1]: 97% and 98%
- Population Pyknosed Nuclei (%) [1]: 7% and 12%
- Population Tubulin-Different-Phenotype (%) [1]: 1% and 8%
- Total Cell Count [1]: 235 and 159
- Population Apoptotic (%) [2]: 86% and 72%
- Population Fragmented Nuclei (%) [2]: 25% and 15%
- Population Healthy Nuclei (%) [2]: 67% and 74%
- Population Hoechst High Intensity Objects (%) [2]: 3% and 0%
- Population Membrane Permeable-Phenotype (%) [2]: 12% and 4%
- Population Mitochondria Different-Phenotype (%) [2]: 2% and 5%
- Population Mitotic Cells (%) [2]: 13% and 27%
- Population Normal (%) [2]: 96% and 99%
- Population Pyknosed Nuclei (%) [2]: 7% and 9%
- Population Tubulin-Different-Phenotype (%) [2]: 6% and 7%
- Total Cell Count [2]: 216 and 114
- Population Apoptotic (%) [3]: 95% and 100%
- Population Fragmented Nuclei (%) [3]: 22% and 15%
- Population Healthy Nuclei (%) [3]: 69% and 74%
- Population Hoechst High Intensity Objects (%) [3]: 1% and 0%
- Population Membrane Permeable-Phenotype (%) [3]: 8% and 10%
- Population Mitochondria Different-Phenotype (%) [3]: 2% and 5%
- Population Mitotic Cells (%) [3]: 4% and 0%
- Population Normal (%) [3]: 98% and 100%
- Population Pyknosed Nuclei (%) [3]: 7% and 10%
- Population Tubulin-Different-Phenotype (%) [3]: 4% and 9%
- Total Cell Count [3]: 273 and 188
- Population Apoptotic (%) [4]: 78% and 85%
- Population Fragmented Nuclei (%) [4]: 23% and 13%
- Population Healthy Nuclei (%) [4]: 68% and 71%
- Population Hoechst High Intensity Objects (%) [4]: 2% and 1%
- Population Membrane Permeable-Phenotype (%) [4]: 8% and 7%
- Population Mitochondria Different-Phenotype (%) [4]: 6% and 5%
- Population Mitotic Cells (%) [4]: 21% and 14%
- Population Normal (%) [4]: 97% and 98%
- Population Pyknosed Nuclei (%) [4]: 7% and 15%
- Population Tubulin-Different-Phenotype (%) [4]: 6% and 4%
- Total Cell Count [4]: 244 and 138
- Population Apoptotic (%) [5]: 94% and 100%
- Population Fragmented Nuclei (%) [5]: 16% and 15%
- Population Healthy Nuclei (%) [5]: 74% and 77%
- Population Hoechst High Intensity Objects (%) [5]: 2% and 1%
- Population Membrane Permeable-Phenotype (%) [5]: 6% and 7%
- Population Mitochondria Different-Phenotype (%) [5]: 2% and 7%
- Population Mitotic Cells (%) [5]: 5% and 0%
- Population Normal (%) [5]: 97% and 98%
- Population Pyknosed Nuclei (%) [5]: 9% and 7%
- Population Tubulin-Different-Phenotype (%) [5]: 2% and 5%
- Total Cell Count [5]: 388 and 266
- Population Apoptotic (%) [6]: 96% and 94%
- Population Fragmented Nuclei (%) [6]: 20% and 15%
- Population Healthy Nuclei (%) [6]: 71% and 76%
- Population Hoechst High Intensity Objects (%) [6]: 1% and 2%
- Population Membrane Permeable-Phenotype (%) [6]: 5%
- Population Mitochondria Different-Phenotype (%) [6]: 2% and 6%
- Population Mitotic Cells (%) [6]: 3% and 5%
- Population Normal (%) [6]: 98% and 97%
- Population Pyknosed Nuclei (%) [6]: 8%
- Population Tubulin-Different-Phenotype (%) [6]: 3%
- Total Cell Count [6]: 341 and 208
